In ChEMBL document CHEMBL4251723, “Antibacterial Dimeric Acylphloroglucinols from Hypericum japonicum” (J Nat Prod, 2018):
≈ marks a conversion by molar mass, not a printed value.

Legend:
Escherichia coli = experiment: Antibacterial activity against Escherichia coli ATCC 11775; assay type: functional; conditions: DSM 30083 = JCM 1649 = ATCC 11775
In short: (§1)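 24 h growth-inhibition (MIC) assay. Final test concentration range was 50−3.13 μg/mL or 2.0−0.05 μg/mL depending on compound. Cefotaxime sodium served as positive control. Each experiment was repeated three times.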

Staphylococcus aureus = experiment: Antibacterial activity against Staphylococcus aureus […]; assay type: functional; in short: as §1
Salmonella typhimurium = experiment: Antibacterial activity against Salmonella typhimurium ATCC 6539; assay type: functional, Salmonella enterica subsp. enterica serovar Typhimurium; conditions: Salmonella enterica; in short: as §1
Enterococcus faecalis = experiment: Antibacterial activity against Enterococcus faecalis ATCC 10541; assay type: functional; in short: as §1
[1] = target: T1, Pancreatic triacylglycerol lipase (Sus scrofa, UniProt P00591); experiment: Inhibition of porcine pancreatic lipase using p-NPB as substrate pretreated for 15 mins followed by substrate addition measured after 15 mins by spectrophometric method
T1 sequence (P00591 whole entry): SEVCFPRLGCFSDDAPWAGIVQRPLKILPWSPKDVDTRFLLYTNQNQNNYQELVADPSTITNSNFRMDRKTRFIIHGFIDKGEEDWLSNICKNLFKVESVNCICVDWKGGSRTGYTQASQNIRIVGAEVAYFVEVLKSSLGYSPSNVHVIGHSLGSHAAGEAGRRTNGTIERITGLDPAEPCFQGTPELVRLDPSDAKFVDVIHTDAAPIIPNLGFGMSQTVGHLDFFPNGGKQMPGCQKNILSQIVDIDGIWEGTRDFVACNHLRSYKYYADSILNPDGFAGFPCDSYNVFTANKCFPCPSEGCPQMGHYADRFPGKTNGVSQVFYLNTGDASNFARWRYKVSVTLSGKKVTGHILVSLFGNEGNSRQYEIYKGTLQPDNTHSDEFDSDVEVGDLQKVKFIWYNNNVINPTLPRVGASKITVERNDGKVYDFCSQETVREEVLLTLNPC

Structure (SMILES)	MIC (Escherichia coli) [µM]	MIC (Staphylococcus aureus) [µM]	MIC (Salmonella typhimurium) [µM]	MIC (Enterococcus faecalis) [µM]	IC50 [1] [µM]
CCC(C)C(=O)C1=C(O)C(C)(C)C(O)=C(Cc2c(O)cc(OCC=C(C)C)c(C(=O)c3ccccc3)c2O)C1=O (centres undefined)	1.8 (≈ 0.988 µg/mL)	1.8 (≈ 0.988 µg/mL)	0.9 (≈ 0.494 µg/mL)	1.8 (≈ 0.988 µg/mL)	
CC(C)=CCC[C@]1(C)Oc2c(c(O)c(CC3=C(O)C(C)(C)C(O)=C(C(=O)C(C)C)C3=O)c(O)c2C(=O)C(C)C)C[C@H]1O	21.4 (≈ 12.5 µg/mL)	85.6 (≈ 50.1 µg/mL)	5.4 (≈ 3.16 µg/mL)	10.7 (≈ 6.26 µg/mL)	
CC(C)=CCOc1cc(O)c(CC2=C(O)C(C)(C)C(O)=C(C(=O)C(C)C)C2=O)c(O)c1C(=O)c1ccccc1	1.9 (≈ 1.02 µg/mL)	1.9 (≈ 1.02 µg/mL)	0.9 (≈ 0.481 µg/mL)	1.9 (≈ 1.02 µg/mL)	
CC(C)=CCC/C(C)=C/Cc1c(O)c(CC2=C(O)C(C)(C)C(O)=C(C(=O)C(C)C)C2=O)c(O)c(C(=O)C(C)C)c1O	0.9 (≈ 0.512 µg/mL)	1.8 (≈ 1.02 µg/mL)	1.8 (≈ 1.02 µg/mL)	1.8 (≈ 1.02 µg/mL)	
C=C(CCC=C(C)C)C(O)Cc1c(O)c(CC2=C(O)C(C)(C)C(O)=C(C(=O)C(C)C)C2=O)c(O)c(C(=O)C(C)C)c1O (centres undefined)	0.9 (≈ 0.526 µg/mL)	1.7 (≈ 0.994 µg/mL)	0.9 (≈ 0.526 µg/mL)	0.9 (≈ 0.526 µg/mL)	

The remaining lines, values ahead:

MIC (Escherichia coli) [µM]	MIC (Staphylococcus aureus) [µM]	MIC (Salmonella typhimurium) [µM]	MIC (Enterococcus faecalis) [µM]	IC50 [1] [µM]	Structure (SMILES)
0.9 (≈ 0.524 µg/mL)	3.4 (≈ 1.98 µg/mL)	1.7 (≈ 0.991 µg/mL)	1.7 (≈ 0.991 µg/mL)	8.3	CCC(C)C(=O)C1=C(O)C(C)(C)C(O)=C(Cc2c(O)c(C/C=C(\C)CCC=C(C)C)c(O)c(C(=O)C(C)C)c2O)C1=O (centres undefined)
0.8 (≈ 0.479 µg/mL)	3.3 (≈ 1.98 µg/mL)	0.8 (≈ 0.479 µg/mL)	0.8 (≈ 0.479 µg/mL)	14.5	C=C(CCC=C(C)C)C(O)Cc1c(O)c(CC2=C(O)C(C)(C)C(O)=C(C(=O)C(C)CC)C2=O)c(O)c(C(=O)C(C)C)c1O (centres undefined)
0.4	3.3	3.3	0.4		CO/N=C(\C(=O)N[C@@H]1C(=O)N2C(C(=O)O)=C(COC(C)=O)CS[C@H]12)c1csc(N)n1 [CEFOTAXIME SODIUM]
